Test results reported in ChEMBL document CHEMBL4049423, “Discovery of Novel 1,4-Diacylpiperazines as Selective and Cell-Active eIF4A3 Inhibitors” (J Med Chem, 2017).
Active and inactive are the calls of the source. No cut-off for these calls is given here.

Tests used:
[1] = biological target: T1, Eukaryotic initiation factor 4A-III (Homo sapiens, UniProt P38919); assay: Binding affinity to full-length human recombinant His6-tagged eIF4A3 expressed in Escherichia coli BL21(DE3) by surface plasmon resonance assay
T1 sequence (P38919 whole entry): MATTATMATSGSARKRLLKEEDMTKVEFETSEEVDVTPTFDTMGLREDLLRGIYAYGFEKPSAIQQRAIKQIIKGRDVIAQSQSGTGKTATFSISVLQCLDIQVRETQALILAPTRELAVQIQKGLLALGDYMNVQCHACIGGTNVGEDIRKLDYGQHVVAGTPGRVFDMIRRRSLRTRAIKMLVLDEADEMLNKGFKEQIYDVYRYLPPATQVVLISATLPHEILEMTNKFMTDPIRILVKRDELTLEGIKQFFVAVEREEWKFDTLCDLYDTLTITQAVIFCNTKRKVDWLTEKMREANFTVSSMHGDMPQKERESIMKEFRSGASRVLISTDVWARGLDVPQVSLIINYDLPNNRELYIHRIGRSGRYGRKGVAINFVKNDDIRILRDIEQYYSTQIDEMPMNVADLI
Method in brief: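 eIF4A3 immobilized on CM7 chip by amine coupling (5000–10 000 RU) in HBS-P+ with 1 mM DTT. Binding run at 25 °C in 20 mM Tris-HCl pH 8.0, 150 mM NaCl, 0.2 mM TCEP, 0.02% P20, 1−2% DMSO. Compound injected at 6−12 concentrations for 60−120 s at 50 μL/min, dissociation followed 120−1200 s. Sensorgrams double-referenced, globally fitted to 1:1 model.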

[2] = biological target: T1, Eukaryotic initiation factor 4A-III; assay: Inhibition of eIF4A3 (unknown origin) expressed in HEK293T cells assessed as NMD suppression at 10 uM after 6 hrs by luciferase reporter gene assay relative to control; type: cell-based
Method in brief: (§1)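 HEK293T cells were co-transfected (Lipofectamine LTX) with the pGL4.12 SV40-Luc2CP-BGG NMD reporter and a pRL-TK renilla control. After 24 h of transfection, cells were treated with compound for 6 h. Firefly/renilla luciferase ratio was measured by dual-luciferase assay and normalized to DMSO-treated cells, n = 2.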

[3] = biological target: T1, Eukaryotic initiation factor 4A-III; assay: Binding affinity to full-length human recombinant His6-tagged eIF4A3 expressed in Escherichia coli BL21(DE3) assessed as dissociation rate constant by surface plasmon resonance assay
Method in brief: (§2)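 eIF4A3 amine-coupled to a CM7 sensor chip (5000–10 000 RU) in HBS-P+ with 1 mM DTT. Binding was run at 25 °C in 20 mM Tris-HCl pH 8.0, 150 mM NaCl, 0.2 mM TCEP, 0.02% P20 and 1–2% DMSO. Compound series of 6–12 concentrations were injected for 60–120 s at 50 μL/min, with dissociation followed for 120–1200 s. Sensorgrams were double-referenced and globally fitted to a 1:1 model.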

[4] = biological target: T2, ATP-dependent RNA helicase DHX29 (Homo sapiens, UniProt Q7Z478); assay: Inhibition of human recombinant full-length FLAG-His-tagged DHX29 RNA dependent ATPase activity expressed in baculovirus infected Sf9 insect cells using single stranded poly(U) RNA as substrate after 30 mins by ADP-Glo luminescence assay
T2 sequence (Q7Z478 whole entry): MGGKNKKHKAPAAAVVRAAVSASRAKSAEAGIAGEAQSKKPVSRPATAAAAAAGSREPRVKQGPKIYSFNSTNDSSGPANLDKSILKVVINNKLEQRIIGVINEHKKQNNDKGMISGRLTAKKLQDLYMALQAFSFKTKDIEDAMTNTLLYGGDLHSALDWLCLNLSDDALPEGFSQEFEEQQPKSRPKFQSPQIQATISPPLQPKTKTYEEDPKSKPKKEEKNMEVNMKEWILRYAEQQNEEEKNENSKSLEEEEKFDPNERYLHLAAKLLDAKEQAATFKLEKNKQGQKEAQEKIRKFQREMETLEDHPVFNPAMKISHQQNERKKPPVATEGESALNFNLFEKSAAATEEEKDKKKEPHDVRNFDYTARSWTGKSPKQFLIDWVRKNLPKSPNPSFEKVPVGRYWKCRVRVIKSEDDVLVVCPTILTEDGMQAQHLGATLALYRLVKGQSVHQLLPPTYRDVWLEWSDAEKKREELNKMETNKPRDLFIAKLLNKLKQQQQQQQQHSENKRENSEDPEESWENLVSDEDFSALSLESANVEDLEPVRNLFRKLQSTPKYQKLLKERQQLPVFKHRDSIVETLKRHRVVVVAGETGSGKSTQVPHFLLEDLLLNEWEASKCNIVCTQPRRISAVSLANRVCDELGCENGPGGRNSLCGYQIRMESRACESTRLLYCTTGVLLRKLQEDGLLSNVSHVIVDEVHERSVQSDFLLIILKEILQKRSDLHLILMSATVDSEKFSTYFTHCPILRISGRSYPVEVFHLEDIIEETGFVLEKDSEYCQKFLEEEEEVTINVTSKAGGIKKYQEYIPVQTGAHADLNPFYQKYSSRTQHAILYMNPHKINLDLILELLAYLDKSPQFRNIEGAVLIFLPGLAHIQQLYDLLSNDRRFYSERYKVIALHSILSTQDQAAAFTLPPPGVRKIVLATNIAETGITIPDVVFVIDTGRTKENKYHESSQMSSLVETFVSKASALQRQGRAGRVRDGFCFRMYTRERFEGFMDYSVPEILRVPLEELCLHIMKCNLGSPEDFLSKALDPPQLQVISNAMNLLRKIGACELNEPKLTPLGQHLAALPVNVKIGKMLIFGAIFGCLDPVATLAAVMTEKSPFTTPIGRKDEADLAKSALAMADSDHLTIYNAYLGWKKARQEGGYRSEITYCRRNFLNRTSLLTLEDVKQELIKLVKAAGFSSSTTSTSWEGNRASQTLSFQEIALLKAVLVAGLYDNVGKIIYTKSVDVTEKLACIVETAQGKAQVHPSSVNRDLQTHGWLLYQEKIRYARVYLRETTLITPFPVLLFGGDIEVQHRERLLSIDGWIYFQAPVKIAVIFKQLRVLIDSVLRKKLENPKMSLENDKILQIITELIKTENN
Method in brief: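 DHX29 was Ni-NTA and Superdex 200 purified and used at 6.4 nM. Substrates were 30 μM ATP and 1.8 μg/mL poly(U), both at Km. Run in pH 7.5 Tris/MgCl2/KCl/DTT/Tween20 buffer, started with enzyme, 30 min at room temperature. ADP detected by ADP-Glo luminescence, with no-enzyme wells as 100% inhibition.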

[5] = biological target: T1, Eukaryotic initiation factor 4A-III; assay: Inhibition of MLN51-induced full-length human recombinant His6-tagged eIF4A3 RNA dependent ATPase activity expressed in Escherichia coli BL21(DE3) using single stranded poly(U) RNA as substrate after 30 mins by ADP-Glo luminescence assay
Method in brief: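 ADP-Glo luminescence read-out with 150 nM eIF4A3 plus an equimolar amount of MLN51. Substrates were 35 μM ATP and 1.5 μg/mL poly(U), both at Km. Buffer: 20 mM Tris-HCl pH 7.5, 2.5 mM MgCl2, 100 mM KCl, 1 mM DTT, 0.01% Tween20. Enzyme was added last to start the reaction, then incubated 30 min at room temperature. No-enzyme wells were taken as 100% inhibition and the complete reaction as 0%.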

[6] = biological target: Eukaryotic initiation factor 4A-I (Homo sapiens, UniProt P60842); assay: Inhibition of eIF4G-induced full-length human recombinant His6-tagged eIF4A1 RNA dependent ATPase activity expressed in Escherichia coli BL21(DE3) using single stranded poly(U) RNA as substrate after 40 mins by ADP-Glo luminescence assay
Sequence of Eukaryotic initiation factor 4A-I (P60842 whole entry): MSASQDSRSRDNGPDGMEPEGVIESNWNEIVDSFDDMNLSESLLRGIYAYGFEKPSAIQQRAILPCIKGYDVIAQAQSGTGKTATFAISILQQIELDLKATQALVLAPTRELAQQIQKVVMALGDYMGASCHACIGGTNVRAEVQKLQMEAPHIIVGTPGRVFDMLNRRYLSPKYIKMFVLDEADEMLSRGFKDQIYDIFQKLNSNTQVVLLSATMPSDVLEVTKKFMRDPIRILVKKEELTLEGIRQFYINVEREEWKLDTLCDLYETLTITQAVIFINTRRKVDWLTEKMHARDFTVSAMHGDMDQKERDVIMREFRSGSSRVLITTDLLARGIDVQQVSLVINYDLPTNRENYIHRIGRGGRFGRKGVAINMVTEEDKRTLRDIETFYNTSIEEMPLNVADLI
Method in brief: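 100 nM eIF4A1 with equimolar eIF4B and eIF4G, 35 μM ATP and 1.5 μg/mL poly(U), both at Km. Buffer: Tris-HCl pH 7.5, MgCl2, KCl, DTT, Tween20. The reaction was started with enzyme and run 40 min at room temperature, with ADP read by ADP-Glo luminescence. No-enzyme wells were set as 100% inhibition.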

[7] = biological target: Eukaryotic initiation factor 4A-II (Homo sapiens, UniProt Q14240); assay: Inhibition of eIF4G-induced human recombinant His6-tagged eIF4A2 RNA dependent ATPase activity using single stranded poly(U) RNA as substrate after 40 mins by ADP-Glo luminescence assay
Sequence of Eukaryotic initiation factor 4A-II (Q14240 whole entry): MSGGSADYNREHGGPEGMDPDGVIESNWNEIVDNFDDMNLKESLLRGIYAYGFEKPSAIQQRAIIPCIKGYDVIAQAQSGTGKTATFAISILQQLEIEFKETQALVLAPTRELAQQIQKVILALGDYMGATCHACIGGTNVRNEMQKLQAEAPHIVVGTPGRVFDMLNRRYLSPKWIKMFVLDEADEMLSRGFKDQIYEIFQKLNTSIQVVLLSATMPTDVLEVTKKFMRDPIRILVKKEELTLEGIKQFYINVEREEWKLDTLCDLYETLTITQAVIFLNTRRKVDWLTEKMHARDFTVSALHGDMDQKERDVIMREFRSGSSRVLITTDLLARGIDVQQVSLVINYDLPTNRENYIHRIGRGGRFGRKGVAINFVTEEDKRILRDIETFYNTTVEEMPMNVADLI
Method in brief: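 eIF4A2 was a purchased His-tagged human protein, used at 100 nM with equimolar eIF4B and eIF4G. Substrates were 20 μM ATP and 3.0 μg/mL poly(U), both at Km. The reaction was started with enzyme in Tris-HCl pH 7.5/MgCl2/KCl/DTT/Tween20 buffer and run 40 min at room temperature. ADP-Glo read-out, with the no-enzyme control set as 100% inhibition.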

[8] = biological target: T1, Eukaryotic initiation factor 4A-III; assay: Binding affinity to full-length human recombinant His6-tagged eIF4A3 expressed in Escherichia coli BL21(DE3) assessed as association rate constant by surface plasmon resonance assay; method in brief: as §2
[9] = biological target: T1, Eukaryotic initiation factor 4A-III; assay: Inhibition of eIF4A3 (unknown origin) expressed in HEK293T cells assessed as NMD suppression at 3 uM after 6 hrs by luciferase reporter gene assay relative to control; type: cell-based; method in brief: as §1
[10] = biological target: T1, Eukaryotic initiation factor 4A-III; assay: Binding affinity to full-length human recombinant His6-tagged eIF4A3 expressed in Escherichia coli BL21(DE3) assessed as dissociation half life by surface plasmon resonance assay; method in brief: as §2
[11] = biological target: U5 small nuclear ribonucleoprotein 200 kDa helicase (Homo sapiens, UniProt O75643); assay: Inhibition of human recombinant full-length His-tagged BRR2 RNA dependent ATPase activity expressed in baculovirus infected Sf9 insect cells using single stranded poly(U) RNA as substrate after 30 mins by ADP-Glo luminescence assay
Sequence of U5 small nuclear ribonucleoprotein 200 kDa helicase (O75643 whole entry): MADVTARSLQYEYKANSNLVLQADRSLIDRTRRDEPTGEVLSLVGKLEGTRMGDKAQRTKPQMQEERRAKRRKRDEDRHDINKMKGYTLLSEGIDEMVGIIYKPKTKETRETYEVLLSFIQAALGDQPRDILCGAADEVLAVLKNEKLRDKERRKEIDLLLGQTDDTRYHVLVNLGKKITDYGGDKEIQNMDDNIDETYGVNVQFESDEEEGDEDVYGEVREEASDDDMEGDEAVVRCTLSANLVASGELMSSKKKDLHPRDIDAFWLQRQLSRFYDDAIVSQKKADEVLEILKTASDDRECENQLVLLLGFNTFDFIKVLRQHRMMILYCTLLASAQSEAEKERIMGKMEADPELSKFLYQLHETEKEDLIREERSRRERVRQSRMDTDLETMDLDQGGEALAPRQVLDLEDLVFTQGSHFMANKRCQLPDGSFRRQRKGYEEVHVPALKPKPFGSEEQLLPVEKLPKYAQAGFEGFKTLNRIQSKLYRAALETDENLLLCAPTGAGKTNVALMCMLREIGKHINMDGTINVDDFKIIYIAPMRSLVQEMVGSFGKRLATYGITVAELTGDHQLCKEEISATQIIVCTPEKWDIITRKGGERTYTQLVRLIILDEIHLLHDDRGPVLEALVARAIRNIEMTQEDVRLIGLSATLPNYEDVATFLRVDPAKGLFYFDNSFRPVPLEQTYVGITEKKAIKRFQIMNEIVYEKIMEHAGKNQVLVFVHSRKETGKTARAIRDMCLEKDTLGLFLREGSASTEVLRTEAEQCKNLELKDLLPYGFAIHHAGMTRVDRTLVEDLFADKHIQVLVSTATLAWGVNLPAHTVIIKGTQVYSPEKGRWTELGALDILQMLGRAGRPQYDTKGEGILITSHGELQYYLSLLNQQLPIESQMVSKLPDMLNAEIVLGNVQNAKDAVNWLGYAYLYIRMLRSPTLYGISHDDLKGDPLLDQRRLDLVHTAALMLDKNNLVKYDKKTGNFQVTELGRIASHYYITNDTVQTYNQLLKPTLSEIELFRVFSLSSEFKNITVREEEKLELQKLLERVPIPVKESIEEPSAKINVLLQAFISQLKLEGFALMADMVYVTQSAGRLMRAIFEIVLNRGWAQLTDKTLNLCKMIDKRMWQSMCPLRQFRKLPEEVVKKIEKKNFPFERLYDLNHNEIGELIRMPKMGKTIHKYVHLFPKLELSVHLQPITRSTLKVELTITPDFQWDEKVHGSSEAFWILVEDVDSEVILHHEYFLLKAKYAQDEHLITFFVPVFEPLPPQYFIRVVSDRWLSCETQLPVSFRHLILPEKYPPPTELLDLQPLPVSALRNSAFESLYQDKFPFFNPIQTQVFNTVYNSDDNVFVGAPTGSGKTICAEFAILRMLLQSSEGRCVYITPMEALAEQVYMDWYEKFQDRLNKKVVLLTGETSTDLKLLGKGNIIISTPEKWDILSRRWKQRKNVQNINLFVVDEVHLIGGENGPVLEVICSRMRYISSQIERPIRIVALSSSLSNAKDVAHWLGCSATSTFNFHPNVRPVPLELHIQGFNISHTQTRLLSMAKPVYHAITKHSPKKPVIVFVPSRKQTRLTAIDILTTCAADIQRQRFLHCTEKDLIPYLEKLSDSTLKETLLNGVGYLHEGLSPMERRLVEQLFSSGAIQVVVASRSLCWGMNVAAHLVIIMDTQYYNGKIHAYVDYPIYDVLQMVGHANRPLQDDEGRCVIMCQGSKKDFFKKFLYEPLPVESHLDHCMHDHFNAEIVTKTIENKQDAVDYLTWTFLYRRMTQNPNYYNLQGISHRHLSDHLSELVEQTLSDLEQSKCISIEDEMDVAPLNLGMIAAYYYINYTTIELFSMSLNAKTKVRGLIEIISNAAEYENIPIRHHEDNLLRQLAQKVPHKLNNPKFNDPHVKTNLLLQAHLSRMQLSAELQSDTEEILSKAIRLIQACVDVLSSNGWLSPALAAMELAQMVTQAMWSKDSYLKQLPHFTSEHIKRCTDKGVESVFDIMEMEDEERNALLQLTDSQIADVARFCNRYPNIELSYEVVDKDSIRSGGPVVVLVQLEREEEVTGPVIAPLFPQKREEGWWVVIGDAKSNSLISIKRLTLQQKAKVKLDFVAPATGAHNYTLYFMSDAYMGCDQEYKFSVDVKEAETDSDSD
Method in brief: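 BRR2 was Ni-NTA and gel-filtration purified and used at 6.25 nM. Substrates were 20 μM ATP and 2.5 μg/mL poly(U), both at Km. Buffer: 20 mM Tris-HCl pH 7.5, 2.5 mM MgCl2, 100 mM KCl, 1 mM DTT, 0.01% Tween20. Started with enzyme and incubated 30 min at room temperature, with ADP-Glo luminescence read-out.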

Row | Structure (SMILES) | Kd [1] | fold change (FC) [2] | K [3] | IC50 [5] | K [8] | T1/2 [10] | other results
1 | Cc1c(C(=O)N2CCN(C(=O)c3ccc(Br)cc3)[C@@H](c3ccc(Cl)cc3)C2)cnn1-c1cccc(C#N)c1 | 43 nM | 3.69 | 6.9 ×10⁻⁴ /s | 260 nM | 1.6 ×10⁴ /M/s | 16.8 min | IC50 [4]: > 100000 nM; IC50 [6]: > 100000 nM; IC50 [7]: > 100000 nM; fold change (FC) [9]: 2.72; IC50 [11]: > 100000 nM
2 | O=C(c1cnn2cc(Br)ccc12)N1CCN(C(=O)c2ccc(Br)cc2)[C@H](c2ccc(Cl)cc2)C1 | 16000 nM |  | 2.4 ×10⁻² /s | 60000 nM | 1.5 ×10³ /M/s | 0.477 min | 
3 | Cc1c(C(=O)N2CCN(C(=O)c3ccc(Br)cc3)C(c3ccc(Cl)cc3)C2)cnn1-c1cccc(C#N)c1 (stereo unspecified) |  | 2.3 |  | 580 nM |  |  | NMD suppression activity (qualitative) [9]: Active
4 | O=C(c1cnn2cc(Br)ccc12)N1CCN(C(=O)c2ccc(Br)cc2)[C@@H](c2ccc(Cl)cc2)C1 | 57 nM |  | 1.6 ×10⁻³ /s | 200 nM | 2.8 ×10⁴ /M/s | 7.3 min | 
5 | Cc1c(C(=O)N2CCN(C(=O)c3ccc(Br)cc3)[C@H](c3ccc(Cl)cc3)C2)cnn1-c1cccc(C#N)c1 |  | 1.34 |  | > 100000 nM |  |  | fold change (FC) [9]: 1.1
6 | COc1ccc2c(C(=O)N3CCN(C(=O)c4ccc(Br)cc4)C(c4ccc(Cl)cc4)C3)cnn2c1 (stereo unspecified) |  | 1.7 |  | 920 nM |  |  | NMD suppression activity (qualitative) [9]: Active
7 | C[C@H]1C[C@@]2(O[C@H]3C[C@H]4[C@@H]5CC[C@H]6C[C@H](O)CC[C@]6(C)[C@H]5[C@@H](O)C[C@]4(C)[C@H]3[C@@]2(C)O)OC1(C)C |  |  |  |  |  |  | Activity [1]: Dose-dependent effect
